Scp-1 inhibitor: Scp-1 phosphatase inhibitors, primary screen, biochemical, colorimetric, uHTS. 340,000 compounds, 0.88% hits. inhibition, % at 20 µM. Carboxy-terminal domain RNA polymerase II polypeptide A small phosphatase 1 (Homo …. Recombinant Scp1, phosphopeptide, malachite green phosphate absorbance;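 active = inhibition above about 50% at 20 µM, limit read from the data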;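 also: plate controls were DMSO wells with enzyme for no effect and wells lacking enzyme for full effect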
Target sequence (Q9GZU7 76-261 limits assumed): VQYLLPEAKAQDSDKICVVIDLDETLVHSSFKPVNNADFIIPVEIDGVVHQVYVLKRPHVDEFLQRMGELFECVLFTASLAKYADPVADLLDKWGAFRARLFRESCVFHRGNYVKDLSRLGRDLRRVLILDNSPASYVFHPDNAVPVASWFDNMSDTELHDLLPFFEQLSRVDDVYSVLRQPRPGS
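System: SCP-1 catalytic domain; Reagent: Phospho 17-mer peptide substrate; Doses: one concentration, 20 µM, with 1.0% DMSO; Incubation: 45 min room-temperature reaction, 5 min colour, 30 min stabiliser; Signal: Phosphate-binding colour reagent, absorbance read at 630 nm.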
DNMT1 block: human DNMT1 methyltransferase inhibitors, primary screen, biochemical, molecular beacon, fluorescence, HinP1I cleavage, uHTS | DNA (cytosine-5)-methyltransferase 1 (Homo sapiens), P26358 | inhibition (reported as % activation of signal), % at 10 µM | 360,000 compounds, 0.83% hits; in the data active = inhibition above about 50%
SUMO1-SIM PPI: modulators of SUMO1 protein-protein interactions, primary screen, biochemical, uHTS. Small ubiquitin-related modifier 1 (Homo sapiens), P63165. inhibition, % at 20 µM. AID 602429, 2012. SUMO1 binding to a labelled peptide, TR-FRET, 1 h. 360,000 compounds, 0.33% hits; in the data active = inhibition above about 37%
LMPTP inh: LMPTP phosphatase inhibitors, primary screen, biochemical, fluorescence intensity, uHTS; 360,000 compounds, 0.22% hits; recombinant LMPTP-A, OMFP fluorogenic substrate; Low molecular weight phosphotyrosine protein phosphatase (Homo sapiens), P24666; inhibition, % at 20 µM;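 active = compounds that cut the enzyme signal by at least half of the control window in the single-dose screen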;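 also: plate controls were DMSO wells with enzyme plus substrate for no effect and substrate without enzyme for full effect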
Target sequence (P24666 whole entry, looked up): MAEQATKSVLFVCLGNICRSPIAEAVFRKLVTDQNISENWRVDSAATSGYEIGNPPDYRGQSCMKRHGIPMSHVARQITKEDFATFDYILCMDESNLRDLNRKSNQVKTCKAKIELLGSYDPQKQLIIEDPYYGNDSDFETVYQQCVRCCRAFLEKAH
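material = LMPTP-A | quantity = 0.625 nM enzyme | reagent = OMFP substrate, 400 µM final | buffer or medium = Bis-Tris pH 6.0, DTT, detergent | detection = endpoint fluorescence intensity from OMFP dephosphorylation | dosing = single 20 µM dose | read-out basis = % inhibition relative to no-enzyme and uninhibited control wells | control set = no-enzyme and uninhibited controls | timing = 50 min at room temperature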
STEP block: STEP phosphatase inhibitors, primary screen, biochemical, fluorescence intensity, uHTS | recombinant STEP, OMFP fluorogenic substrate | inhibition, % at 20 µM | 360,000 compounds, 0.25% hits | AID 588621, 2011;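 active = inhibition at 20 µM, scaled per plate between control wells, above about 37%, limit read from the data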;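 also: 0% = DMSO with enzyme and substrate and 100% = substrate only without enzyme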
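Test system: STEP tyrosine phosphatase / Reagent: OMFP at 25 µM / Doses: 20 µM, 1% DMSO / Read-out: percent inhibition scaled to no-enzyme and uninhibited-enzyme controls, plate-pattern corrected / Detection: FITC-channel fluorescence of OMFP product / Medium: Bis-Tris buffer pH 6.0, 2.5 mM DTT, 0.005% Tween 20 / Schedule: 20 min at room temperature, dark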
Active calls of the source: *; / = not tested or not shown. Only some compounds are listed: those with a hit (about 1.8% of all), similar ones and a draw of the others.

SMILES	Scp-1 inhibitor	DNMT1 block	SUMO1-SIM PPI	LMPTP inh	STEP block
Clc1cccc(Cc2c(-c3ccco3)nc3ccc(Cl)cn23)c1	/	45	6	1	5
O=C(Nc1nc2c(Br)cc(Br)cc2c(=O)s1)c1ccco1	93*	5	5	16	34
COc1cccc(C(=O)Nc2cccc(C(=O)NC3=NN(c4c(Cl)cc(Cl)cc4Cl)C(=O)C3)c2)c1	5	7	44*	2	2
CCCCN1/C(=C/c2ccc3ccccc3[n+]2CC)Sc2ccccc21	7	16	-55	7	0
Oc1[nH]c2ccccc2c1N=Nc1c(F)c(F)c(Cl)c(F)c1F	-10	-2	-5	-1	-1
COc1ccc(OC)c(CN2C(=O)c3ccccc3C2c2nnnn2-c2c(C)cccc2C)c1 (configuration not stated)	/	/	2	1	/
O=C(COc1ccc(Cl)cc1Br)Nc1cccc(S(=O)(=O)N2CCCC2)c1	-5	-7	2	3	2
FC(F)(F)c1cccc(Oc2cc(C(F)(F)F)nc(-c3ccccn3)n2)c1	-10	1	54*	1	2
COc1ccc(O)c(C(=O)c2cc(SCC(=O)O)c3nc4sc5c(c4c(=O)n3c2)CCCC5)c1	34	15	42*	16	15
O=c1cc(-c2cc3ccccc3o2)c2cc(O)ccc2o1	28	-2	-7	58*	12
COc1ccc(-c2csc(NS(=O)(=O)c3ccc([N+](=O)[O-])cc3)n2)cc1	-9	-2	-12	0	3
O=C(O)CN1CCNCCN(CC(=O)O)CCNCC1	-2	9	59*	-4	-1
COC(=O)Nc1cc(C(=O)c2ccc(Cl)cc2Cl)c[nH]1	-10	-2	-11	0	-2
O=C(NC1(O)C(=O)c2ccccc2C1=O)c1ccc(C(F)(F)F)cc1	3	61*	7	4	2
COc1ccc(/C=N/NC(=O)c2nnn(-c3nonc3N)c2-c2cccc(OC)c2)cc1	-6	-2	4	-1	-3
Cc1c(C(=O)Nc2ccc(F)cc2)cn2c(nc3ccccc32)c1C#N	-4	24	1	-2	1
O=C(NCc1ccco1)c1ccc(CS(=O)(=O)c2cccc(C(F)(F)F)c2)o1	-11	-1	55*	-1	2
Cc1sc(NC(=O)CSc2nnc3scc(-c4ccccc4)n23)c(C#N)c1C	-6	7	45*	1	2
CCOC(=O)C1C(C(=O)OC)=C(c2ccc(OC)cc2)c2ccccc2N1S(=O)(=O)C(F)(F)F (configuration not stated)	-1	3	-20	1	0
Oc1ccc(/C=N/Nc2ccnc3cc(Cl)ccc23)c(O)c1O	-12	-7	10	46	14
CCN(CC)c1ccc(/C=N/NC(=O)Cc2nnc(NC(=O)Nc3ccccc3)s2)cc1	-3	50*	-3	1	4
O=C(N/N=C/C=C/c1ccco1)c1cccnc1	16	9	11	1	2
S=c1[nH]nc(-c2cc(-c3ccccc3)n[nH]2)n1/N=C/c1cccc(Cl)c1	4	5	88*	10	9
O=C(NC1CCCC1)C(c1ccc(F)cc1)N1CCC(O)(c2ccc(Cl)cc2)CC1 (configuration not stated)	/	/	4	1	/
O=Cc1ccc(-c2nc3ccccc3s2)o1	-1	0	-20	0	0
NC(CSC(c1ccccc1)(c1ccccc1)c1cccc2ccccc12)C(=O)O (configuration not stated)	2	69*	0	3	3
CC(=O)NC(c1cccc(F)c1)c1nc(-c2cccs2)cs1 (configuration not stated)	/	-2	-14	-1	-2
O=C(OCC(=O)N1CCN(C(=O)c2ccco2)CC1)c1cc(-c2ccco2)nc2ccccc12	87*	97*	26	60*	79*
CC(=O)NC1(C(F)(F)F)NC(=O)N(CCc2ccccc2)C1=O (configuration not stated)	-11	-3	44*	-2	-2
Cc1ccc(C(=O)CCC(=O)OCC(=O)Nc2ccc3[nH]c(=O)[nH]c3c2)cc1	2	4	25	0	0

Assay outcomes deposited in PubChem BioAssay by Sanford-Burnham Center for Chemical Genomics.
